Experimental data: ChEMBL document CHEMBL4138228, “Substituted carbamothioic amine-1-carbothioic thioanhydrides as novel trichomonicidal fungicides: Design, synthesis, and biology” (Eur J Med Chem, 2018)
In brackets after ≈: the same amount, converted by molar mass.

Columns and labels:
[1] = tested on: Candida albicans; test: Antifungal activity against Candida albicans patient isolate after 48 hrs by broth microdilution method; format: functional
In short: (§1)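 Broth microdilution per NCCLS guidelines in MOPS-buffered RPMI 1640; starting inoculum 1-5 x 10^3 CFU/mL; plates incubated at 35 °C; MIC recorded after 48 h; fluconazole as reference; experiments repeated three times.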

[2] = tested on: Trichophyton mentagrophytes; test: Antifungal activity against Trichophyton mentagrophytes after 48 hrs by broth microdilution method; format: functional; in short: as §1
[3] = tested on: HeLa; test: Cytotoxicity against human HeLa cells after 24 hrs by MTT assay; format: cell-based
[4] = tested on: Nakaseomyces glabratus; test: Antifungal activity against Candida glabrata ATCC 2001 after 48 hrs by broth microdilution method; format: functional; details: ATCC 2001, 48 h; in short: as §1
[5] = tested on: Candida albicans; test: Antifungal activity against Candida albicans MTCC 183 after 48 hrs by broth microdilution method; format: functional; details: MTCC 183, 48 h; in short: as §1
[6] = tested on: Candida albicans; test: Antifungal activity against Candida albicans ATCC 10231 after 48 hrs by broth microdilution method; format: functional; details: ATCC 10231, 48 h; in short: as §1
[7] = tested on: Candida albicans; test: Antifungal activity against Candida albicans ATCC 66027 after 48 hrs by broth microdilution method; format: functional; details: ATCC 66027, 48 h; in short: as §1
[8] = tested on: Candida albicans; test: Antifungal activity against Candida albicans ATCC 14053 after 48 hrs by broth microdilution method; format: functional; details: ATCC 14053, 48 h; in short: as §1
[9] = tested on: Cryptococcus neoformans; test: Antifungal activity against Cryptococcus neoformans after 48 hrs by broth microdilution method; format: functional; in short: as §1
[10] = Selectivity index, ratio of IC50 for human HeLa cells to MIC for metronidazole-resistant Trichomonas vaginalis CDC085 ATCC 50143; format: toxicity; details: read-out: Selectivity Index
[11] = Selectivity index, ratio of IC50 for human HeLa cells to MIC for metronidazole-susceptible Trichomonas vaginalis; format: toxicity; details: read-out: Selectivity Index
[12] = tested on: Trichomonas vaginalis; test: Antitrichomonas activity against metronidazole-resistant Trichomonas vaginalis CDC085 ATCC 50143 assessed as decrease in cell viability after 48 hrs by trypan blue exclusion method; format: functional; details: CDC085 ATCC 50143, 48 h
[13] = tested on: Trichomonas vaginalis; test: Antitrichomonas activity against metronidazole-susceptible Trichomonas vaginalis assessed as decrease in cell viability after 48 hrs by trypan blue exclusion method; format: functional
[14] = tested on: Candida parapsilosis; test: Antifungal activity against Candida parapsilosis ATCC 22019 after 48 hrs by broth microdilution method; format: functional; details: Lodderomyces parapsilosis, ATCC 22019, 48 h; in short: as §1
[15] = tested on: Sporothrix schenckii; test: Antifungal activity against Sporothrix schenckii after 48 hrs by broth microdilution method; format: functional; in short: as §1
[16] = tested on: Trichomonas vaginalis; test: Potency index, ratio of metronidazole MIC to test compound MIC for metronidazole-resistant Trichomonas vaginalis CDC085 ATCC 50143; format: functional

SMILES	MIC [1]	MIC [2]	IC50 [3]	MIC [4]	MIC [5]	MIC [6]	MIC [7]	MIC [8]	MIC [9]	selectivity ratio [10]	selectivity ratio [11]	MIC [12]	MIC [13]	MIC [14]	MIC [15]	Ratio [16]
CN(C)C(=S)SC(=S)N1CCOCC1	200 µM (≈ 50.1 µg/mL)	100 µM (≈ 25 µg/mL)	4 mM	100 µM (≈ 25 µg/mL)	50 µM (≈ 12.5 µg/mL)	25 µM (≈ 6.26 µg/mL)	100 µM (≈ 25 µg/mL)	50 µM (≈ 12.5 µg/mL)	200 µM (≈ 50.1 µg/mL)	10	40	400 µM (≈ 100 µg/mL)	100 µM (≈ 25 µg/mL)	200 µM (≈ 50.1 µg/mL)	100 µM (≈ 25 µg/mL)	
CN(C)C(=S)SC(=S)N1CCN(C(=S)SCc2ccccc2)CC1	30 µM (≈ 12.5 µg/mL)	60.1 µM (≈ 25 µg/mL)	> 5 mM	120 µM (≈ 50 µg/mL)	120 µM (≈ 50 µg/mL)	> 120 µM	30 µM (≈ 12.5 µg/mL)	120 µM (≈ 50 µg/mL)	60.1 µM (≈ 25 µg/mL)	> 41	> 83	120 µM (≈ 50 µg/mL)	60.1 µM (≈ 25 µg/mL)	7.5 µM (≈ 3.12 µg/mL)	60.1 µM (≈ 25 µg/mL)	1.3 - 11.2
CCCCSC(=S)N1CCN(C(=S)SC(=S)N(C)C)CC1	16.3 µM (≈ 6.23 µg/mL)	32.7 µM (≈ 12.5 µg/mL)	> 5 mM	131 µM (≈ 49.9 µg/mL)	131 µM (≈ 49.9 µg/mL)	> 131 µM	32.7 µM (≈ 12.5 µg/mL)	131 µM (≈ 49.9 µg/mL)	65.3 µM (≈ 24.9 µg/mL)	> 7	> 19	654 µM (≈ 250 µg/mL)	262 µM (≈ 99.9 µg/mL)	8.16 µM (≈ 3.11 µg/mL)	32.7 µM (≈ 12.5 µg/mL)	
CCCCN1CCN(C(=S)SC(=S)N(C)C)CC1	163 µM (≈ 49.9 µg/mL)	163 µM (≈ 49.9 µg/mL)	4.1 mM	163 µM (≈ 49.9 µg/mL)	81.7 µM (≈ 25 µg/mL)	163 µM (≈ 49.9 µg/mL)	81.7 µM (≈ 25 µg/mL)	163 µM (≈ 49.9 µg/mL)	163 µM (≈ 49.9 µg/mL)	50	200	81.7 µM (≈ 25 µg/mL)	20.4 µM (≈ 6.24 µg/mL)	163 µM (≈ 49.9 µg/mL)	163 µM (≈ 49.9 µg/mL)	1.3 - 9.5
CN(C)C(=S)SC(=S)N1CCN(C(=S)SCCCC#N)CC1	> 127 µM	127 µM (≈ 50 µg/mL)	> 5 mM	> 127 µM	> 127 µM	> 127 µM	> 127 µM	> 127 µM	> 127 µM	> 39	> 79	127 µM (≈ 50 µg/mL)	63.6 µM (≈ 25 µg/mL)	> 127 µM	127 µM (≈ 50 µg/mL)	1.3 - 11.2
CN(C)C(=S)SC(=S)N1CCCCCC1	23.9 µM (≈ 6.26 µg/mL)	23.9 µM (≈ 6.26 µg/mL)	> 5 mM	11.9 µM (≈ 3.12 µg/mL)	47.7 µM (≈ 12.5 µg/mL)	23.9 µM (≈ 6.26 µg/mL)	23.9 µM (≈ 6.26 µg/mL)	11.9 µM (≈ 3.12 µg/mL)	47.7 µM (≈ 12.5 µg/mL)	> 26	> 52	191 µM (≈ 50.1 µg/mL)	95.4 µM (≈ 25 µg/mL)	23.9 µM (≈ 6.26 µg/mL)	23.9 µM (≈ 6.26 µg/mL)	1.5 - 3.8
CN(C)C(=S)SC(=S)N(C)C [BIS(DIMETHYLAMINETHIOCARBONYL)MONOSULFIDE]	120 µM (≈ 25 µg/mL)	60.1 µM (≈ 12.5 µg/mL)	> 5 mM	60.1 µM (≈ 12.5 µg/mL)	120 µM (≈ 25 µg/mL)	120 µM (≈ 25 µg/mL)	60.1 µM (≈ 12.5 µg/mL)	120 µM (≈ 25 µg/mL)	240 µM (≈ 50.1 µg/mL)	> 20	> 83	240 µM (≈ 50.1 µg/mL)	60.1 µM (≈ 12.5 µg/mL)	120 µM (≈ 25 µg/mL)	60.1 µM (≈ 12.5 µg/mL)	1.3 - 11.2
CCCCNC(=S)N1CCN(C(=S)SC(=S)N(C)C)CC1	137 µM (≈ 49.9 µg/mL)	137 µM (≈ 49.9 µg/mL)	2.84 mM	> 137 µM	> 137 µM	> 137 µM	> 137 µM	> 137 µM	> 137 µM	20	41	137 µM (≈ 49.9 µg/mL)	68.5 µM (≈ 25 µg/mL)	137 µM (≈ 49.9 µg/mL)	137 µM (≈ 49.9 µg/mL)	1.3 - 11.2
CCN(CC)C(=S)SC(=S)N(C)C	53 µM (≈ 12.5 µg/mL)	26.5 µM (≈ 6.26 µg/mL)	> 5 mM	> 212 µM	106 µM (≈ 25 µg/mL)	> 212 µM	53 µM (≈ 12.5 µg/mL)	> 212 µM	106 µM (≈ 25 µg/mL)	> 47	> 94	106 µM (≈ 25 µg/mL)	53 µM (≈ 12.5 µg/mL)	26.5 µM (≈ 6.26 µg/mL)	26.5 µM (≈ 6.26 µg/mL)	1.5 - 3.8
CN(C)C(=S)SC(=S)N1CCN(c2ccccc2)CC1	38.3 µM (≈ 12.5 µg/mL)	76.7 µM (≈ 25 µg/mL)	1.61 mM	> 153 µM	> 153 µM	> 153 µM	> 153 µM	> 153 µM	76.7 µM (≈ 25 µg/mL)	21	42	76.7 µM (≈ 25 µg/mL)	38.3 µM (≈ 12.5 µg/mL)	76.7 µM (≈ 25 µg/mL)	76.7 µM (≈ 25 µg/mL)	1.3 - 9.5
CN(C)C(=S)SC(=S)N1CCN(C(=O)NC2CCCCC2)CC1	> 133 µM	133 µM (≈ 49.9 µg/mL)	> 5 mM	> 133 µM	> 133 µM	> 133 µM	> 133 µM	> 133 µM	> 133 µM	> 18	> 37	267 µM (≈ 99.9 µg/mL)	133 µM (≈ 49.9 µg/mL)	133 µM (≈ 49.9 µg/mL)	133 µM (≈ 49.9 µg/mL)	1.3 - 11.2
OC(Cn1cncn1)(Cn1cncn1)c1ccc(F)cc1F [FLUCONAZOLE]	3.26 µM (≈ 0.998 µg/mL)	> 105 µM		13.1 µM (≈ 4 µg/mL)		3.26 µM (≈ 0.998 µg/mL)	1.63 µM (≈ 0.499 µg/mL)	0.39 µM (≈ 0.119 µg/mL)	6.53 µM (≈ 2 µg/mL)					6.53 µM (≈ 2 µg/mL)	6.53 µM (≈ 2 µg/mL)	
CSC(=S)N1CCN(C(=S)SC(=S)N(C)C)CC1	> 147 µM	147 µM (≈ 49.9 µg/mL)	> 5 mM	> 147 µM	> 147 µM	> 147 µM	> 147 µM	> 147 µM	> 147 µM	> 7	> 17	735 µM (≈ 250 µg/mL)	294 µM (≈ 99.9 µg/mL)	36.8 µM (≈ 12.5 µg/mL)	147 µM (≈ 49.9 µg/mL)	
